Shown are actives, neighbours in structure and some others; about 3.8% of the full set was active somewhere.
Kir21 block: inhibitors of mouse Kir2.1 inward-rectifier potassium channel; Inward rectifier potassium channel 2 (Mus musculus), P35561; HEK293-Kir2.1, FluxOR thallium flux fluorescence; hits give low values; B-score at 10 µM; 310,000 compounds, 0.85% hits;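 active means fluorescence ratio B-score at or below minus 3 SD of library scores, with starting-brightness B-score within 2 SD, cut at about -4.2 in these data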;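 further: channel flux triggered by added potassium and thallium sulfate stimulus; B-score of peak minus minimum fluorescence over baseline after thallium stimulus; more negative B-score means stronger Kir2.1 block with less thallium influx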
KCNQ1 act: potentiators or activators of KCNQ1 channel, primary screen, cell-based, thallium flux, high-throughput. Potassium voltage-gated channel subfamily KQT member 1 (Homo sapiens), P51787. CHO-K1 KCNQ1, thallium flux FluxOR fluorescence; hits give high values. B-score at 10 µM. 310,000 compounds, 0.35% hits. AID 2648, 2010;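 active means fluorescence ratio B-score, a plate-corrected score, at least three library SD, with initial intensity B-score within 5 SD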
Target sequence (P51787 whole entry, looked up): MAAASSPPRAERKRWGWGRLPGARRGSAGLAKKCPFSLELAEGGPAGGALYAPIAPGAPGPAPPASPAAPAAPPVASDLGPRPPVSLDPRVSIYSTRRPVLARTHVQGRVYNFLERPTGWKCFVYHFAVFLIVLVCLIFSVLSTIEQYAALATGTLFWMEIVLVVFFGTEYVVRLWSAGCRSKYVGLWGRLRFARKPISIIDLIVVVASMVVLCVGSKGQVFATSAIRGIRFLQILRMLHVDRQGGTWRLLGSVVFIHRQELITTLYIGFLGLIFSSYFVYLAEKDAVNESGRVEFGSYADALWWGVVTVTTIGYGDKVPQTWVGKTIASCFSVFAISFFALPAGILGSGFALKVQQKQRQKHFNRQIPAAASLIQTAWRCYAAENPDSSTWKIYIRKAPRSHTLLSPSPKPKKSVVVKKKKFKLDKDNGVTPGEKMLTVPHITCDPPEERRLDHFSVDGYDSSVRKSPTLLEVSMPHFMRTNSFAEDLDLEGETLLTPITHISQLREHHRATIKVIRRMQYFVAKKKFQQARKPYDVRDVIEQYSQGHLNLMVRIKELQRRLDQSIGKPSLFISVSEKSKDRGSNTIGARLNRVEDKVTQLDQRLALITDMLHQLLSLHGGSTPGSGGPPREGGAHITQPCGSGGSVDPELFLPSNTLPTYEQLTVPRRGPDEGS
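System: CHO-K1 cells stably expressing KCNQ1 / Medium: assay buffer for compound exposure, DMSO matched across wells / Reagent: thallium- and potassium-containing depolarizing buffer / Compound: one concentration, matched DMSO / Incubation: 20 min compound pretreatment at room temperature / Measured by: kinetic FluxOR fluorescence, 10 s baseline plus 110 s post-stimulus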
KCNK9 inh: KCNK9 potassium channel inhibitors, primary screen, HEK293 cells, thallium flux; B-score at 10 µM; FluxOR thallium flux fluorescence; hits give low values; Potassium channel subfamily K member 9 (Homo sapiens), Q9NPC2; 310,000 compounds, 1.2% hits;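 active means ratio B-score over 3 SD below the library mean, with starting fluorescence within 5 SD of its mean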;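 further: negative B-score means less thallium flux so channel inhibition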
KCNK3 inh: human KCNK3 channel inhibitors, primary screen, CHO cells, FluxOR thallium flux, B-score; 340,000 compounds, 0.84% hits; AID 602410, 2012; B-score at 10 µM; FluxOR fluorescence; hits give low values;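 active means B-score under library mean minus 4 SD, starting fluorescence ratio at most library mean plus 5 SD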;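 further: more negative B-score means stronger inhibition of thallium flux through KCNK3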
KCNQ1 inh: inhibitors of human KCNQ1 channel, primary screen, cell-based, thallium flux, high-throughput; Potassium voltage-gated channel subfamily KQT member 1 (Homo sapiens), P51787; CHO-K1 KCNQ1, FluxOR thallium flux fluorescence; hits give high values; B-score at 10 µM; 310,000 compounds, 1.3% hits; AID 2642, 2010;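 active means compounds whose thallium flux B-score, printed positive for inhibition, exceeds three library SD while starting fluorescence stays within three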;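 further: channel opened by potassium depolarization with thallium stimulus after 20 min compound exposure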
hERG rescue: hERG rescue from dofetilide block, primary screen, cell-based, CHO-hERG, FluxOR thallium flux, dofetilide IC70; Voltage-gated inwardly rectifying potassium channel KCNH2 (Homo sapiens), Q12809; 310,000 compounds, 0.51% hits; dofetilide IC70 present; AID 1511, 2009; activation (rescue from dofetilide block), less the hit threshold, % at 10 µM;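 active means activation above the mean of controls blocked by dofetilide plus 5 SD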;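 further: thallium influx through hERG after potassium depolarization seen as dye fluorescence rise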
KCNK9 block conf: KCNK9 potassium channel inhibitors, confirmation, HEK293 cells, thallium flux, duplicate. 4,900 compounds, 43% hits. shares compounds with KCNK9 inh. FluxOR thallium flux fluorescence. inhibition, % at 10 µM;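 active means thallium signal inhibited by more than 5 SD of the compound-free buffer control wells, on both duplicate plates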;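 further: 0% = assay buffer control wells without compound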
Kir21 sel: mouse Kir2.1 channel inhibition, confirmation, selectivity assay for KCNK9 modulator project, cell-based, HEK293, thallium flux; AID 492993, 2010; Kir2.1 cells, FluxOR thallium flux fluorescence; inhibition, % at 10 µM; 4,900 compounds, 4% hits; shares compounds with KCNK9 inh;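 active means thallium signal drop more than 5 SD beyond the mean of the no-compound control wells, seen in both duplicate plates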;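 further: signal is fluorescence rise after thallium addition divided by baseline fluorescence; plate controls were assay buffer only for no effect and full block by chlorpromazine control for full effect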
KCNK9 uninduced: thallium flux in non-induced HEK293 cells, confirmation, counter-screen for KCNK9 inhibitor project, cell-based, second counter screen, non-induced KCNK9-HEK293; AID 492997, 2010; inhibition, % at 10 µM; FluxOR thallium flux; 4,900 compounds, 40% hits; shares compounds with KCNK9 inh;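 active means thallium signal drop beyond 5 SD of the untreated control mean, on both duplicate plates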;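 further: plate controls were buffer only IC0 wells for no effect and SID17386958 at its maximal inhibitory level for full effect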
* marks the source's active call; other numbers are inactive results.

`CCCCOC(=O)N/N=C/C=C/c1ccccc1` gave Kir21 block -0.03, KCNQ1 act inactive, KCNK9 inh inactive, KCNK3 inh inactive, KCNQ1 inh inactive and hERG rescue -3.
Screening O=C(Nc1ccccc1N1CCCC1)c1cccc(S(=O)(=O)N2CCOCC2)c1 returned Kir21 block -0.96, KCNQ1 act inactive, KCNK9 inh inactive, KCNK3 inh inactive, KCNQ1 inh inactive and hERG rescue -11.
Screening Cc1ccc(C(=O)COC(=O)c2ccccc2NC(=O)c2ccccc2)cc1[N+](=O)[O-] returned Kir21 block 0.04, KCNQ1 act inactive, KCNK9 inh -9*, KCNK3 inh inactive, KCNQ1 inh inactive, hERG rescue -5, KCNK9 block conf 49%*, Kir21 sel inactive and KCNK9 uninduced 36%*.
For O=C(CN1C(=O)c2ccccc2S1(=O)=O)NCc1cccs1 the results were Kir21 block 1.2, KCNQ1 act inactive, KCNK9 inh inactive, KCNK3 inh inactive, KCNQ1 inh inactive and hERG rescue -8.
CCCCCn1c(=O)c(C(=O)c2ccccc2)nc2ccccc21 was read as Kir21 block -1.1, KCNQ1 act inactive, KCNK9 inh -15*, KCNK3 inh inactive, KCNQ1 inh inactive, hERG rescue -12, KCNK9 block conf 46%*, Kir21 sel inactive and KCNK9 uninduced 30%*.
`CC(=O)NC(CC(=O)OCC(=O)c1ccc(NC(=O)CC(C)C)cc1)c1ccccc1` (stereo not drawn) gave KCNK3 inh inactive.
`Cc1cccc(NS(=O)(=O)c2cc(C(=O)N3CCc4ccccc4C3)ccc2Cl)c1C` gave Kir21 block -0.56, KCNQ1 act inactive, KCNK9 inh -15*, KCNK3 inh inactive, KCNQ1 inh inactive, hERG rescue -2, KCNK9 block conf 68%*, Kir21 sel inactive and KCNK9 uninduced inactive.
For COc1ccc(OC)c(Nc2nc(-c3sc(C)nc3C)cs2)c1 the results were Kir21 block 1.1, KCNQ1 act inactive, KCNK9 inh inactive, KCNK3 inh inactive, KCNQ1 inh inactive and hERG rescue -22.
Screening Oc1ccc(N2CCN(c3ncnc4sc(-c5ccccc5)cc34)CC2)cc1 returned Kir21 block 0.41, KCNQ1 act inactive, KCNK9 inh inactive, KCNK3 inh inactive, KCNQ1 inh inactive and hERG rescue -6.
For O=C(COC(=O)CCNS(=O)(=O)c1ccccc1)Nc1ccc(OC(F)F)cc1 the results were KCNK3 inh inactive.
For Cc1ccc(NCc2nnc(SCc3ccc(C#N)cc3)n2Cc2ccco2)c(C)c1 the results were Kir21 block 0.34, KCNQ1 act inactive, KCNK9 inh -19*, KCNK3 inh inactive, KCNQ1 inh inactive, hERG rescue -15, KCNK9 block conf 66%*, Kir21 sel inactive and KCNK9 uninduced 36%*.
COc1ccc(CC2(CO)CCN(C/C=C/c3ccccc3OC)CC2)cc1 was read as Kir21 block -0.02, KCNQ1 act inactive, KCNK9 inh inactive, KCNK3 inh inactive, KCNQ1 inh inactive and hERG rescue -14.
CCCc1[nH]nc2c1C1(CCN(C(=O)OCc3ccccc3)CC1)C(C#N)=C(N)O2 was read as Kir21 block -0.44, KCNQ1 act inactive, KCNK9 inh -9.7*, KCNK3 inh inactive, KCNQ1 inh inactive, hERG rescue -9, KCNK9 block conf 32%*, Kir21 sel inactive and KCNK9 uninduced inactive.
Screening CCN1C(=O)/C(=C\c2ccc(-c3ccc([N+](=O)[O-])cc3OC)o2)SC1=Nc1cccc(C(=O)O)c1 returned Kir21 block 1.3, KCNQ1 act inactive, KCNK9 inh inactive, KCNK3 inh inactive, KCNQ1 inh inactive, hERG rescue -2, KCNK9 block conf inactive, Kir21 sel inactive and KCNK9 uninduced inactive.
For Cc1ccc(-c2nc(C(=O)NCC3CCCO3)cc3c2[nH]c2ccccc23)cc1 (stereo not drawn) the results were Kir21 block -1.2, KCNQ1 act inactive, KCNK9 inh -17*, KCNK3 inh inactive, KCNQ1 inh 12*, hERG rescue -38, KCNK9 block conf 65%*, Kir21 sel inactive and KCNK9 uninduced 33%*.
`CCOC(=O)c1c(C)c(C(=O)NCCN2CCOCC2)c(C)n1CC` gave Kir21 block -1.7, KCNQ1 act inactive, KCNK9 inh inactive, KCNK3 inh inactive, KCNQ1 inh inactive and hERG rescue -10.
Screening CCc1noc(C)c1C(=O)N(CCC(C)C)c1c(N)n(Cc2ccccc2)c(=O)[nH]c1=O returned Kir21 block -0.02, KCNQ1 act inactive, KCNK9 inh inactive, KCNK3 inh inactive, KCNQ1 inh inactive and hERG rescue -14.
Screening CCN(CC)S(=O)(=O)c1cc(OC)ccc1N=Nc1ccc(O)c2ncccc12 returned Kir21 block -0.23, KCNQ1 act inactive, KCNK9 inh inactive, KCNK3 inh inactive, KCNQ1 inh inactive, hERG rescue 17*, KCNK9 block conf inactive, Kir21 sel inactive and KCNK9 uninduced inactive.

Assay outcomes from PubChem.
